# Source: ChEMBL document CHEMBL1795307, “Synthesis and anti-inflammatory activity of some novel 3-phenyl-N-[3-(4-phenylpiperazin-1yl)propyl]-1H-pyrazole-5-carboxamide derivatives” (2011)
# Key:
# Format in all cases: functional
# Rattus norvegicus [1] = experiment: Antiinflammatory activity against carrageenan-induced paw edema in rat at 100 mg/kg, po administered 1 hr before carrageenan challenge measured after 1 hr relative to control
# How it was run: (§1)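 Rats of either sex (130–180 g), fasted ≥16 h with water available, six per group. Compound given orally in 1% CMC solution 1 h before 0.1 mL of 1% carrageenan suspension injected into hind paw; controls received vehicle. Paw volume read by mercury-displacement plethysmometer before and 1, 2, 3, 4 h after carrageenan. Percent inhibition from mean paw-volume increase versus control.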
# Rattus norvegicus [2] = experiment: Antiinflammatory activity against carrageenan-induced paw edema in rat at 100 mg/kg, po administered 1 hr before carrageenan challenge measured after 2 hrs relative to control; how it was run: as §1
# Rattus norvegicus [3] = experiment: Antiinflammatory activity against carrageenan-induced paw edema in rat at 100 mg/kg, po administered 1 hr before carrageenan challenge measured after 3 hrs relative to control; how it was run: as §1
# Rattus norvegicus [4] = experiment: Antiinflammatory activity against carrageenan-induced paw edema in rat at 100 mg/kg, po administered 1 hr before carrageenan challenge measured after 4 hrs relative to control; how it was run: as §1
Structure (SMILES),Activity (Rattus norvegicus [1]) [%],Activity (Rattus norvegicus [2]) [%],Activity (Rattus norvegicus [3]) [%],Activity (Rattus norvegicus [4]) [%]
O=C(NCCCN1CCN(c2ccccc2)CC1)c1cc(-c2cccc([N+](=O)[O-])c2)n[nH]1,67,75,78,75.5
O=C(NCCCN1CCN(c2ccccc2)CC1)c1cc(-c2ccc([N+](=O)[O-])cc2)n[nH]1,53.9,75.6,76,72.2
Cc1ccc(-c2cc(C(=O)NCCCN3CCN(c4ccccc4)CC3)[nH]n2)cc1,60.5,55.5,67.3,63.3
Cc1cccc(-c2cc(C(=O)NCCCN3CCN(c4ccccc4)CC3)[nH]n2)c1,60.5,65.2,70.6,70
COc1cccc(-c2cc(C(=O)NCCCN3CCN(c4ccccc4)CC3)[nH]n2)c1,52.6,62.5,65.2,64.4
CC(C)Cc1ccc(C(C)C(=O)O)cc1 (stereo unspecified) [IBUPROFEN],42.1,–,72.8,63.3
O=C(NCCCN1CCN(c2ccccc2)CC1)c1cc(-c2ccccc2)n[nH]1,47.3,55.5,61.9,58.8
COc1ccc(-c2cc(C(=O)NCCCN3CCN(c4ccccc4)CC3)[nH]n2)cc1,55.2,69.4,75,70
